Reference: ChEMBL document CHEMBL1128190, “Inhibition of E-selectin-, ICAM-1-, and VCAM-1-mediated cell adhesion by benzo[b]thiophene-, benzofuran-, indole-, and naphthalene-2-carboxamides: identification of PD 144795 as an antiinflammatory agent” (J Med Chem, 1995)

Columns and labels:
[1] = Cell adhesion measured using the inhibitory concentration against Human umbilical vein endothelial cell (HUVEC) activation, with Na51CrO4 as radioligand at 100 uM; type: functional
Method in brief: (§1)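 Confluent second-passage HUVEC monolayers were stimulated with TNF-α (200 U/mL) for 4 h with or without compound at 100 μM, then washed. Fresh human neutrophils labelled with Na⁵¹CrO₄ (5 × 10⁵) were added for 30 min at 37 °C. Non-adherent cells were aspirated and adherent cells lysed in NH₄OH; lysates were γ-counted. Results are % inhibition of TNF-stimulated adherence, triplicate. IC50 came from linear regression at 33.3–1.0 μM.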

[2] = The compound was tested for cell adhesion by measuring the inhibitory concentration against Human umbilical vein endothelial cell (HUVEC) activation, using calcein-AM as radioligand at 33 uM; type: functional
[3] = The compound was tested for inhibitory activity against intercellular adhesion molecule (ICAM)-1 mediated cell adhesion in Human umbilical endothelial cell culture, by using HUVEC surface expression assay.; type: functional, cell-based
Method in brief: (§2)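 HUVECs were pretreated with compound for 30 min, then stimulated with TNF-α (140 U/mL final) for 4 h at 37 °C. Unstimulated background was subtracted and results given as % inhibition versus vehicle. IC50 came from linear regression; average of two triplicate assays.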

[4] = The compound was tested for cell adhesion by measuring the inhibitory concentration against Human umbilical vein endothelial cell (HUVEC) activation, using Na51CrO4 as radioligand.; type: functional, cell-based
[5] = The compound was tested for inhibitory activity against intercellular adhesion molecule (ICAM)-1 mediated cell adhesion in Human aortic endothelial cell culture, by using HAEC surface expression assay at 50 uM; type: functional
Method in brief: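 Confluent human aortic endothelial cells were incubated with TNF-α (250 U/mL) and compound (0.005% DMSO final) for 18 h. Cells were formalin-fixed and probed with anti-ICAM-1 mAb (2 h, 37 °C), then peroxidase anti-mouse IgG (1 h) and colour reagent (15 min). Read-out was OD414.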

[6] = The compound was tested for inhibitory activity against E-Selectin mediated cell adhesion in Human umbilical endothelial cell culture, by using HUVEC surface expression assay.; type: functional, cell-based
Method in brief: (§3)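 Confluent HUVECs were given compound 30 min before TNF-α (140 U/mL final), then incubated 4 h at 37 °C. Unstimulated background was subtracted and results given as % inhibition versus vehicle. IC50 came from linear regression; average of two assays, each in triplicate.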

[7] = The compound was tested for cell adhesion by measuring the inhibitory concentration against Human umbilical vein endothelial cell (HUVEC) activation, using calcein-AM as radioligand at 100 uM; type: functional
[8] = Inhibitory activity against E-Selectin mediated cell adhesion in Human umbilical endothelial cell culture, by using HUVEC surface expression assay at 50 uM; type: functional
Method in brief: as §3, with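 “°C. Cells were formalin-fixed and surface E-selectin detected by cell ELISA (mouse anti-E-selectin 0.5 μg/mL, peroxidase anti-mouse IgG), with absorbance at 414 nm.” for “°C.”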

[9] = The compound was tested for cell adhesion by measuring the inhibitory concentration against Human umbilical vein endothelial cell (HUVEC) activation, using Na51CrO4 as radioligand at 50 uM; type: functional
Rattus norvegicus = test: Inhibitory activity against Mycobacterium-induced foot-pad edema(MFE)at 50 mg/kg; type: functional
[10] = Inhibitory activity against intercellular adhesion molecule (ICAM)-1 mediated cell adhesion in Human umbilical endothelial cell culture, by using HUVEC surface expression assay at 50 uM; type: functional
Method in brief: as §2, with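 “°C. After formalin fixation, surface ICAM-1 was measured by cell ELISA (mouse anti-ICAM-1 0.5 μg/mL, peroxidase anti-mouse IgG), with absorbance at 414 nm.” for “°C.”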

[11] = The compound was tested for cell adhesion by measuring the inhibitory concentration against Human umbilical vein endothelial cell (HUVEC) activation, using Na51CrO4 as radioligand at 100 micro M; type: functional; method in brief: as §1
[12] = The compound was tested for cell adhesion by measuring the inhibitory concentration against Human umbilical vein endothelial cell (HUVEC) activation, using Na51CrO4 as radioligand at 100 uM; type: functional; method in brief: as §1
[13] = The compound was tested for inhibitory activity against vascular cell adhesion molecule (VCAM)-1 mediated cell adhesion in Human aortic endothelial cell culture, by using HAEC surface expression assay at 50 micro M
[14] = The compound was tested for inhibitory activity against intercellular adhesion molecule (ICAM)-1 mediated cell adhesion in Human aortic endothelial cell culture, by using HAEC surface expression assay at 50 micro M
[15] = The compound was tested for inhibitory activity against vascular cell adhesion molecule (VCAM)-1 mediated cell adhesion in Human aortic endothelial cell culture, by using HAEC surface expression assay at 50 uM; type: functional
Method in brief: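 Human aortic endothelial cells at confluence were incubated with TNF-α (250 U/mL) and compound (0.005% DMSO final) for 18 h, then formalin-fixed. Cells were probed with anti-VCAM-1 mAb (2 h, 37 °C), then biotin anti-mouse IgG+IgM F(ab)₂ (1 h), then [¹²⁵I]streptavidin (15 min, 4 °C). NaOH digests were counted.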

[16] = Inhibitory activity against E-Selectin mediated cell adhesion in Human umbilical endothelial cell culture, by using HUVEC surface expression assay.; type: functional, cell-based
Method in brief: as §3, with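 “°C. Cells were formalin-fixed and surface E-selectin detected by cell ELISA (mouse anti-E-selectin 0.5 μg/mL, peroxidase anti-mouse IgG), with absorbance at 414 nm.” for “°C.”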

[17] = Inhibitory activity against intercellular adhesion molecule (ICAM)-1 mediated cell adhesion in Human umbilical endothelial cell culture, by using HUVEC surface expression assay.; type: functional, cell-based
Method in brief: as §2, with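 “°C. After formalin fixation, surface ICAM-1 was measured by cell ELISA (mouse anti-ICAM-1 0.5 μg/mL, peroxidase anti-mouse IgG), with absorbance at 414 nm.” for “°C.”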

[18] = cell adhesion assay; measuring the inhibitory concentration against Human umbilical vein endothelial cell (HUVEC) activation, using Na51CrO4 as radioligand at 100 uM; type: functional; settings: in the assay text read “calcein-AM” for “Na51CrO4”
[19] = The compound was tested for cell adhesion by measuring the inhibitory concentration against Human umbilical vein endothelial cell (HUVEC) activation, using calcein-AM radioligand at 100 uM; type: functional

COc1ccc2sc(C(N)=O)c(SC)c2c1
inhibition at 100 µM [1]: 81%

COc1ccc2sc(C(N)=O)c(SCCN)c2c1
inhibition at 33 µM [2]: 0%

CC(C)Oc1c(C(N)=O)sc2ccc(O)cc12
IC50 [3]: 3.5 µM
IC50 [4]: 6.4 µM
inhibition at 50 µM [5]: 91%
IC50 [6]: 3.3 µM

CCNC(=O)c1ccc2ccc(OC)cc2c1OC(C)C
inhibition at 100 µM [1]: 73%

COc1ccc2sc(C(N)=O)c(SCC(=O)O)c2c1
inhibition at 33 µM [2]: 7%

COc1ccc2sc(C(=O)Nc3ccccc3)c(OC(C)C)c2c1
inhibition at 100 µM [1]: 12%

COc1ccc2sc(C(N)=O)c(SCCCCC(=O)O)c2c1
inhibition at 100 µM [7]: 37%

COc1ccc2c(c1)c(OC(C)C)c(C(N)=O)[s+]2[O-] (stereo unspecified)
inhibition at 50 µM [8]: 25%
inhibition at 50 µM [9]: 20%
inhibition in vivo at 50 mg/kg (Rattus norvegicus): 5%
inhibition at 50 µM [10]: 24%

COc1ccc2oc(C(N)=O)c(OC(C)C)c2c1
IC50 [3]: 5 µM
IC50 [4]: 14 µM
IC50 [6]: 7.9 µM

CC(C)Oc1c(C(N)=O)ccc2ccccc12
inhibition at 100 µM [1]: < 4%

CCNC(=O)c1sc2ccc(OC)cc2c1OC(C)C
Inhibition [11]: 64%

COCn1c(C(N)=O)c(OC(C)C)c2cc(OC)ccc21
IC50 [4]: 34 µM

COc1ccc2sc(C(=O)Nc3cccc(C(=O)O)c3)c(OC(C)C)c2c1
inhibition at 100 µM [1]: 28%

COc1ccc2c(c1)c(OC(C)C)c(C(=O)NC(C)C)[s+]2[O-] (stereo unspecified)
inhibition at 100 µM [12]: 8%

CC(C)Sc1c(C(N)=O)sc2ccccc12
inhibition at 100 µM [1]: 34%

COc1ccc2sc(C(N)=O)c(OC)c2c1
inhibition at 100 µM [1]: 60%

COc1ccc2c(OC(C)C)c(C(N)=O)sc2c1
inhibition at 100 µM [1]: 24%

COc1ccc2sc(C(=O)Nc3ccc(C(=O)O)cc3)c(OC(C)C)c2c1
IC50 [4]: 50 µM

CNC(=O)c1sc2ccc(OC)cc2c1OC(C)C
Inhibition [13]: 83%
IC50 [3]: 6.6 µM
IC50 [4]: 15 µM
Inhibition [14]: 85%
IC50 [6]: 1.4 µM

COc1ccc2c(c1)c(OC(C)C)c(C(N)=O)n2C
inhibition at 50 µM [15]: 84%
IC50 [3]: 3.7 µM
IC50 [4]: 10 µM
inhibition at 50 µM [5]: 92%
IC50 [6]: 9.2 µM

CC(C)Oc1c(C(N)=O)sc2ccc(Cl)cc12
inhibition at 100 µM [1]: 72%

CNC(=O)c1c(OC(C)C)c2cc(OC)ccc2[s+]1[O-] (stereo unspecified)
inhibition at 100 µM [12]: 43%

CCNC(=O)c1oc2ccc(OC)cc2c1OC(C)C
inhibition at 100 µM [7]: < 4%

CC(C)Oc1c(C(N)=O)[s+]([O-])c2ccc(O)cc12 (stereo unspecified)
IC50 [16]: 5 µM
IC50 [17]: 2.7 µM

CNC(=O)c1sc2ccc(OC)cc2c1SC(C)C
inhibition at 33 µM [2]: 61%

COc1ccc2sc(C(N)=O)c(Sc3ccccc3)c2c1
inhibition at 100 µM [1]: 48%

CC(C)Oc1c(C(N)=O)sc2ccccc12
inhibition at 100 µM [1]: 60%

CC(C)Oc1c(C(N)=O)[s+]([O-])c2ccccc12 (stereo unspecified)
inhibition at 100 µM [18]: < 4%

COc1ccc2sc(C(=O)NCc3ccccc3)c(OC(C)C)c2c1
inhibition at 100 µM [19]: 35%
